Active and inactive are the calls of the source.
How the values were obtained:
Rattus norvegicus [1] = species: Rattus norvegicus; settings: Wistar, Brain, Membranes, at 10 µM
Cannabinoid receptor [2] = target: T1, Cannabinoid receptor (Rattus norvegicus, UniProt Q9QZN9+P20272); assay type: cell membranes, Wistar, Brain, Membranes
Mu-type opioid receptor = Mu-type opioid receptor (Rattus norvegicus, UniProt P33535); experiment: Displacement of [3H]DAMGO from MOR in Wistar rat brain membranes after 60 mins by liquid scintillation analysis; assay type: cell membranes
Cannabinoid receptor [3] = target: T1, Cannabinoid receptor; experiment: Displacement of [3H]JWH-018 from CB1R/CB2R in Wistar rat brain membranes after 60 mins by liquid scintillation analysis; assay type: cell membranes
[4] = target: Kappa-type opioid receptor (Cavia porcellus, UniProt P41144); assay type: cell membranes, Brain, Membranes
[5] = Agonist activity at MOR/CB1R/CB2R receptor in Wistar rat brain membranes after 60 mins by [35S]-GTPgammaS binding assay; assay type: cell membranes
[6] = target: Delta-type opioid receptor (Rattus norvegicus, UniProt P33533); experiment: Displacement of [3H]Ile5,6-deltorphin-2 from DOR in Wistar rat brain membranes after 60 mins by liquid scintillation analysis; assay type: cell membranes
[7] = target: Mu-type opioid receptor (Rattus norvegicus) (UniProt P33535); experiment: Antagonist activity at MOR in Wistar rat brain membranes at 10 uM in presence of oxycodone after 60 mins by [35S]-GTPgammaS binding assay relative to control; assay type: functional, cell membranes
How it was run: (§1)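 Rat brain membranes (30 µg protein/tube) incubated 60 min at 30 °C with 0.05 nM [35S]GTPγS and ligand at 10^-10–10^-5 M. Buffer: 50 mM Tris-HCl pH 7.4 with 30 µM GDP, 100 mM NaCl, 3 mM MgCl2, 1 mM EGTA. Nonspecific binding taken with 10 µM GTPγS; basal set as 100%. Filtration and scintillation counting; n≥3.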

[8] = target: T2, Cannabinoid receptor (Rattus norvegicus) (UniProt Q9QZN9+P20272); experiment: Antagonist activity at CB1R/CB2R in Wistar rat brain membranes at 10 uM in presence of JWH-018 after 60 mins by [35S]-GTPgammaS binding assay relative to control; assay type: functional, cell membranes
How it was run: as §1, with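 “EGTA. […]” for “EGTA.”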

[9] = target: Mu-type opioid receptor (Rattus norvegicus) (UniProt P33535); experiment: Antagonist activity at MOR in Wistar rat brain membranes at 10 uM in presence of Tyr-D-Ala-Gly-Phe-NH2 after 60 mins by [35S]-GTPgammaS binding assay relative to control; assay type: functional, cell membranes
How it was run: as §1

Rattus norvegicus [10] = species: Rattus norvegicus; experiment: Antagonist activity at MOR/CB1R/CB2R in Wistar rat brain membranes at 10 uM in presence of N-[6-[[2-[[(4R,4aS,7aR,12bS)-4a-hydroxy-9-methoxy-3-methyl-2,4,5,6,7a,13-hexahydro-1H-4,12-methanobenzofuro[3,2-e]isoquinoline-7-ylidene]amino]oxyacetyl]amino]hexyl]-6-[3-(naphthalene-1-carbonyl)indol-1-yl]hexanamide after 60 mins by [35S]-GTPgammaS binding assay relative to control; assay type: cell membranes
How it was run: as §1, with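 “EGTA. […]” for “EGTA.”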

Rattus norvegicus [11] = species: Rattus norvegicus; experiment: Antagonist activity at MOR/CB1R/CB2R in Wistar rat brain membranes at 10 uM in presence of (S)-N-((2R,8S)-18-(3-(1-naphthoyl)-1H-indol-1-yl)-8-benzyl-3,6,9,12-tetraoxo-4,7,10,13-tetraazaoctadecan-2-yl)-2-amino-3-(4-hydroxyphenyl)propanamide after 60 mins by liquid scintillation analysis relative to control; assay type: cell membranes
How it was run: as §1, with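 “EGTA. […]” for “EGTA.”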

[12] = target: T2, Cannabinoid receptor (Rattus norvegicus); experiment: Displacement of [3H]JWH-018 from CB1R/CB2R in Wistar rat brain membranes at 10 uM after 60 mins by liquid scintillation analysis; assay type: cell membranes
How it was run: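 Whole rat brain membranes (cerebellum removed; 0.3–0.5 mg/mL protein) in 50 mM Tris-HCl pH 7.4 with 2.5 mM EGTA, 5 mM MgCl2 and 0.5 mg/mL fatty-acid-free BSA, 30 °C. Kinetics used 0.6 nM [3H]JWH-018: association over 0–90 min, dissociation started with 10 µM JWH-018 after 60 min. Saturation over 0.5–35 nM. Competitors at 10^-11–10^-5 M, 60 min. Nonspecific binding with 10 µM JWH-018. Filtration onto PEI-soaked GF/B filters; n≥3.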

Rattus norvegicus [13] = species: Rattus norvegicus; experiment: Agonist activity at MOR/CB1R/CB2R in Wistar rat brain membranes after 60 mins by [35S]-GTPgammaS binding assay relative to control; assay type: cell membranes
How it was run: as §1, with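 “EGTA. […]” for “EGTA.”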

Rattus norvegicus [14] = experiment: Effect on nociception of the contralateral paw in rat model of sodium iodoacetate-induced osteoarthritis paw withdrawal threshold in early phase at 20 ug administered as intrathecal injection measured up to 45 mins by Von Frey test (reference value: 44 +/- 2.4 g); assay type: organism-based; settings: in vivo, icv_or_intrathecal, 0.75 h
[15] = target: T3, Cannabinoid receptor 2 (Rattus norvegicus) (UniProt Q9QZN9); experiment: Agonist activity at CB2R in Wistar rat brain membranes at 10 uM in presence of AM630 after 60 mins by [35S]-GTPgammaS binding assay relative to control; assay type: functional, cell membranes
T3 sequence (whole entry): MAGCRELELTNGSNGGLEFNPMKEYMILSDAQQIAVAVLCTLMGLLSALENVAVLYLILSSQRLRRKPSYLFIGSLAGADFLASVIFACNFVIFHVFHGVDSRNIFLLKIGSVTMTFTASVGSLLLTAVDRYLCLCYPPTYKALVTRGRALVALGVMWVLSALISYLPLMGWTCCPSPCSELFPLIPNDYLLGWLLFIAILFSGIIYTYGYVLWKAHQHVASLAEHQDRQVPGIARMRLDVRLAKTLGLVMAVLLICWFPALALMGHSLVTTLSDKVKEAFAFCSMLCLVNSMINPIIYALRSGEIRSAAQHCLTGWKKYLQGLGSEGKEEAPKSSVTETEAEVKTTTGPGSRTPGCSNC
How it was run: as §1, with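 “EGTA. […]” for “EGTA.”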

Cannabinoid receptor 2 = target: T4, Cannabinoid receptor 2 (Rattus norvegicus, UniProt Q9QZN9); experiment: Agonist activity at CB2R in Wistar rat brain membranes in presence of AM630 after 60 mins by [35S]-GTPgammaS binding assay; assay type: functional, cell membranes
T4 sequence (Q9QZN9 whole entry): T3 sequence (whole entry)
How it was run: as §1, with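 “EGTA. […]” for “EGTA.”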

[16] = target: Cannabinoid receptor 1 (Rattus norvegicus) (UniProt P20272); experiment: Agonist activity at CB1R in Wistar rat brain membranes at 10 uM in presence of rimonabant after 60 mins by [35S]-GTPgammaS binding assay relative to control; assay type: functional, cell membranes
How it was run: as §1, with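 “EGTA. […]” for “EGTA.”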

Rattus norvegicus [17] = experiment: Effect on nociception of the contralateral paw in rat model of sodium iodoacetate-induced osteoarthritis paw withdrawal threshold in late phase at 20 ug administered as intrathecal injection measured after 60 to 90 mins by Von Frey test (reference value: 43 +/- 3.4 g); assay type: organism-based; settings: in vivo, icv_or_intrathecal
Rattus norvegicus [18] = species: Rattus norvegicus; experiment: Agonist activity at MOR/CB1R/CB2R in Wistar rat brain membranes at 10 uM in presence of naloxone,rimonabant and AM630 after 60 mins by [35S]-GTPgammaS binding assay relative to control; assay type: cell membranes
How it was run: as §1, with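 “EGTA. […]” for “EGTA.”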

Mus musculus = experiment: Antinociceptive activity in CD-1 mouse assessed as increase in thermal latency at 10 mg/kg, iv after 15 to 120 mins by hot plate technique; assay type: functional, organism-based
How it was run: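 Male CD-1 mice (25 g) given 10 mg/kg i.v. in 10 mL/kg; vehicle saline with 5% DMSO. Hot plate held at 55.0 °C. Latency to paw lick or jump, cut-off 60 s, read at 15–120 min. Baseline is the mean of three pre-test readings. Data given as %MPE; n=6/group.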

Cannabinoid receptor 1 = Cannabinoid receptor 1 (Rattus norvegicus, UniProt P20272); experiment: Agonist activity at CB1R in Wistar rat brain membranes in presence of rimonabant after 60 mins by [35S]-GTPgammaS binding assay; assay type: functional, cell membranes
How it was run: as §1, with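 “EGTA. […]” for “EGTA.”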

Rattus norvegicus [19] = experiment: Antiallodynic activity in sodium iodoacetate-induced rat model of osteoarthritis assessed as increase in maximum effect in early phase at 20 ug administered as intrathecal injection measured up to 45 mins by Von Frey test; assay type: functional, organism-based

Kappa-type opioid receptor, sequence (P41144 whole entry): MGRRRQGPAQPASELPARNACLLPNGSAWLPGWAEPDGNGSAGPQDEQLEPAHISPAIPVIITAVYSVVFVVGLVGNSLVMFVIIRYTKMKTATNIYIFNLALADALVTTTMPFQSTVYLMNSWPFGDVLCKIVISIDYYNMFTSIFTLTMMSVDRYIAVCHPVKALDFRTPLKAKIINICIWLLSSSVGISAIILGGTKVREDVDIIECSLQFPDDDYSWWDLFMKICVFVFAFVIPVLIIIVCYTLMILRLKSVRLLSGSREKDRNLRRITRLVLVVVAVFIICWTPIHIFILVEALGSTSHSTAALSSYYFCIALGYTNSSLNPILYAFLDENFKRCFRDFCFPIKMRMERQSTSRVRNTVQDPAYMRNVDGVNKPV
Delta-type opioid receptor, sequence (P33533 whole entry): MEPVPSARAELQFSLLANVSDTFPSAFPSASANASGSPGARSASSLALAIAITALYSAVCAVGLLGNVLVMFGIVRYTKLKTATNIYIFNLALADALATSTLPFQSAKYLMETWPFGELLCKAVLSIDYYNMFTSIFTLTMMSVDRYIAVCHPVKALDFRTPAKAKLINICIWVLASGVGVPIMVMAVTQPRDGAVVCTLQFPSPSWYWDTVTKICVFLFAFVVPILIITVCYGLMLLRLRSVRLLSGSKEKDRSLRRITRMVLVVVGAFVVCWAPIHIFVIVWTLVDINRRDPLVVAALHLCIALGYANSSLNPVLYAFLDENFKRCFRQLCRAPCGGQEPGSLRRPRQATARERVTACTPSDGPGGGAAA
T2 sequence (P20272 whole entry, looked up, one chain of several): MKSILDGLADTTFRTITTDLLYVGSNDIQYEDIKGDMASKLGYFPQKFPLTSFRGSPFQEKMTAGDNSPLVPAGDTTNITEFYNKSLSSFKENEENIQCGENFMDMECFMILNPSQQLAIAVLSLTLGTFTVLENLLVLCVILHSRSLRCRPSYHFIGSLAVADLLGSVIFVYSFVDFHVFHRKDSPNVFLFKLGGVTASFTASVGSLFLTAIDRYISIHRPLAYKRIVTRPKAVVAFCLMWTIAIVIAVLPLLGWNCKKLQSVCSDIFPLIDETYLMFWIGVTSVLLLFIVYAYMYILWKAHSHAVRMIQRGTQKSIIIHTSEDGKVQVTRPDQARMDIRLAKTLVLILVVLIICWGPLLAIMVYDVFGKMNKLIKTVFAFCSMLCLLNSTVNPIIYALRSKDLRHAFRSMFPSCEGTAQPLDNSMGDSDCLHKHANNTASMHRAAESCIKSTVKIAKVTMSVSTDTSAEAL
Mu-type opioid receptor, sequence (P33535 whole entry): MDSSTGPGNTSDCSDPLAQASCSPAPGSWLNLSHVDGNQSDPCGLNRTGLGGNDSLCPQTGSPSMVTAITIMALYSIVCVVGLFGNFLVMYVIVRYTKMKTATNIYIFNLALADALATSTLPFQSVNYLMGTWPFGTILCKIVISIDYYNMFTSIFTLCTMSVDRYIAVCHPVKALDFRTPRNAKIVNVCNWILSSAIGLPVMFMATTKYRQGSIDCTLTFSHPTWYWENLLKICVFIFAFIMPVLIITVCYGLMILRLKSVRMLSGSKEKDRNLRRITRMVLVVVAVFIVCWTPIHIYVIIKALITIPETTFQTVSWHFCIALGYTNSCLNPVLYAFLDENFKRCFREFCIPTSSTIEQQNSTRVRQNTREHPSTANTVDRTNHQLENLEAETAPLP
Mu-type opioid receptor (Rattus norvegicus), sequence (P33535 whole entry): as above
Cannabinoid receptor 1 (Rattus norvegicus), sequence (P20272 whole entry): as the sequence (P20272 whole entry, looked up, one chain of several) above
Cannabinoid receptor 1, sequence (P20272 whole entry): as the sequence (P20272 whole entry, looked up, one chain of several) above

## C[C@@H](NC(=O)[C@@H](N)Cc1ccc(O)cc1)C(=O)NCC(=O)N[C@@H](Cc1ccccc1)C(=O)NCCCCCn1cc(C(=O)c2cccc3ccccc23)c2ccccc21
Rattus norvegicus [1]
  Emax: 110%
Cannabinoid receptor [2]
  Ki: 823 nM
Mu-type opioid receptor
  Ki: 50 nM
Cannabinoid receptor [3]
  Ki: 1013 nM
[4]
  Ki: 231 nM
[5]
  EC50: 1800 nM
[6]
  Ki: 214 nM

## C[C@@H](NC(=O)[C@@H](N)Cc1ccc(O)cc1)C(=O)NCC(=O)N[C@@H](Cc1ccccc1)C(=O)NCCC(=O)NCCCCCn1cc(C(=O)c2cccc3ccccc23)c2ccccc21
Rattus norvegicus [1]
  Emax: 114%
Cannabinoid receptor [2]
  Ki: 1216 nM
Mu-type opioid receptor
  Ki: 48 nM
Cannabinoid receptor [3]
  Ki: 919 nM
[4]
  Ki: 151 nM
[5]
  EC50: 18 nM
[6]
  Ki: 190 nM

## COc1ccc2c3c1O[C@H]1/C(=N\OCC(=O)NCCCOCCOCCOCCCN)CC[C@@]4(O)[C@@H](C2)N(C)CC[C@]314
Rattus norvegicus [1]
  Emax: 112%
Mu-type opioid receptor
  Ki: 74 nM
[4]
  Ki: 503 nM
[5]
  EC50: 200 nM
[6]
  Ki: 757 nM

## COc1ccc2c3c1O[C@H]1/C(=N\OCC(=O)NCCCOCCOCCOCCCNC(=O)CCCCCn4cc(C(=O)c5cccc6ccccc56)c5ccccc54)CC[C@@]4(O)[C@@H](C2)N(C)CC[C@]314
Rattus norvegicus [1]
  Emax: 99%
[7]
  Emax: 100%
[8]
  Emax: 110%
Cannabinoid receptor [2]
  Ki: 78 nM
Mu-type opioid receptor
  Ki: 20 nM
Cannabinoid receptor [3]
  Ki: 183 nM
[4]
  Ki: 186 nM
[9]
  Emax: 97%
Rattus norvegicus [10]
  Emax: 101%
Rattus norvegicus [11]
  Emax: 99%
[6]
  Ki: 386 nM

## NC(=O)[C@H](Cc1ccccc1)NC(=O)[C@H](Cc1c[nH]c2ccccc12)NC(=O)[C@@H]1CCCN1C(=O)[C@@H](N)Cc1ccc(O)cc1
[12]
  Activity: inactive

## H-PVNFKFL-OH
Cannabinoid receptor [3]
  Ki: > 10000 nM

## COc1ccc2c3c1O[C@H]1/C(=N\OCC(=O)NCCN)CC[C@@]4(O)[C@@H](C2)N(C)CC[C@]314
Rattus norvegicus [1]
  Emax: 113%
Mu-type opioid receptor
  Ki: 17 nM
[4]
  Ki: 471 nM
[5]
  EC50: 450 nM
[6]
  Ki: 533 nM

## COc1ccc2c3c1O[C@H]1/C(=N\OCC(=O)O)CC[C@@]4(O)[C@@H](C2)N(C)CC[C@]314
Rattus norvegicus [1]
  Emax: 109%
Mu-type opioid receptor
  Ki: 24 nM
[4]
  Ki: > 10000 nM
[5]
  EC50: 225 nM
[6]
  Ki: 110 nM

## C[C@@H](NC(=O)[C@@H](N)Cc1ccc(O)cc1)C(=O)NCC(=O)N[C@@H](Cc1ccccc1)C(=O)NCC(=O)NCCCCCn1cc(C(=O)c2cccc3ccccc23)c2ccccc21
Rattus norvegicus [13]
  Emax: 161%
Rattus norvegicus [14]
  Activity: 39 g
[15]
  Emax: 148%
Rattus norvegicus [1]
  Emax: 160%
Cannabinoid receptor [2]
  Ki: 317 nM
Cannabinoid receptor [3]
  Ki: 251 nM
Cannabinoid receptor 2
  EC50: 671 nM
[16]
  Emax: 125%
[4]
  Ki: 63 nM
Rattus norvegicus [17]
  Activity: 35 g
[5]
  EC50: 114 nM
Rattus norvegicus [18]
  Emax: 100%
[6]
  Ki: 134 nM
Mus musculus
  Activity: Active
Cannabinoid receptor 1
  EC50: 378 nM
Rattus norvegicus [19]
  Activity: Active

## C[C@@H](NC(=O)[C@@H](N)Cc1ccc(O)cc1)C(=O)NCC(=O)N[C@@H](Cc1ccccc1)C(=O)NCCCC(=O)NCCCCCn1cc(C(=O)c2cccc3ccccc23)c2ccccc21
Rattus norvegicus [1]
  Emax: 125%
Cannabinoid receptor [2]
  Ki: 1042 nM
Mu-type opioid receptor
  Ki: 20 nM
Cannabinoid receptor [3]
  Ki: 928 nM
[4]
  Ki: 50 nM
[5]
  EC50: 60 nM
[6]
  Ki: 92 nM

## CN1CC[C@]23c4c5ccc(O)c4O[C@H]2[C@@H](O)C=C[C@H]3[C@H]1C5
[12]
  Activity: inactive
